Data set [1] can be described thus: Octanol-water partition coefficient, log P of the compound. Type of data set: physicochemical.
In data set [2] the target is T1, Peroxisome proliferator-activated receptor alpha (Homo sapiens, UniProt Q07869).
T1 sequence (Q07869 whole entry): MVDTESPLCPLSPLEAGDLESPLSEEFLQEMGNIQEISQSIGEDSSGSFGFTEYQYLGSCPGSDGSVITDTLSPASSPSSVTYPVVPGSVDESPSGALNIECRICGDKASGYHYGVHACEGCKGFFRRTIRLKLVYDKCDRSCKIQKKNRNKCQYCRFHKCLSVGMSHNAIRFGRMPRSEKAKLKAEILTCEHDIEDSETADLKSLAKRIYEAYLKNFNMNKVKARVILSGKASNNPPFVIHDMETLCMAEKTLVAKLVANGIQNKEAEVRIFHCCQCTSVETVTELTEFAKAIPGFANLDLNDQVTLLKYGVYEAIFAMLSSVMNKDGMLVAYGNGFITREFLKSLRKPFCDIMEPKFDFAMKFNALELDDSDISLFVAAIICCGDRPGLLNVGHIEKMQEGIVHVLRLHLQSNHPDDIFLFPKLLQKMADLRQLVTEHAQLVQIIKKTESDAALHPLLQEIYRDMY
In words: Displacement of pan-PPAR fluormone from PPARalpha LBD by TR-FRET based LanthaScreen assay. For orientation: Time-resolved FRET reads energy transfer from a long-lived donor to a nearby acceptor.

Data set [3] has as its target T2, Peroxisome proliferator-activated receptor gamma (Homo sapiens, UniProt P37231).
T2 sequence (P37231 whole entry): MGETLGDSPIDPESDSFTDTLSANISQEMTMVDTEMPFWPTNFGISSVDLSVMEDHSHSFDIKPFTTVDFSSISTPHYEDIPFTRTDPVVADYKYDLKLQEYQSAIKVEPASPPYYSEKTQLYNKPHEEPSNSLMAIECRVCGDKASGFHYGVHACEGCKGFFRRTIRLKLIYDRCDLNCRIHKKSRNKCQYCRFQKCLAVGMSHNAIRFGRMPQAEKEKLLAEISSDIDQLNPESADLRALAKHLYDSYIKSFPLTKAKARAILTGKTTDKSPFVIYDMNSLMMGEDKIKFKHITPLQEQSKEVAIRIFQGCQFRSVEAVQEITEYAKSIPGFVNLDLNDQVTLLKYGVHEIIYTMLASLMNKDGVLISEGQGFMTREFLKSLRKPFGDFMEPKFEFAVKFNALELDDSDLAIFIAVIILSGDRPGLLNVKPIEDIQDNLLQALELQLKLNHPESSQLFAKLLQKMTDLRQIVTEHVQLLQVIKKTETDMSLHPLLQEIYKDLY
In words: (§1) Agonist activity at PPARgamma LBD in human 293H DA cells after 16 hrs by TR-FRET activation reporter assay. The data set is classed as functional, cell-based. An outline of the steps: (§2)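 GeneBLAzer PPARγ 293H DA cells plated at 30 000 cells/well, exposed to compound (0.1 to 10 000 nM; 0.1% DMSO final) for approximately 16 h. LiveBLAzer-FRET B/G substrate loaded for 2 h, then fluorescence read at 460 and 530 nm. […] EC50 from sigmoidal varying-slope fit. Triplicates, at least two independent experiments.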

In data set [4] the target is T3, Peroxisome proliferator-activated receptor gamma (Homo sapiens) (UniProt P37231).
T3 sequence (whole entry): T2 sequence (P37231 whole entry)
The data set is described as §1. Type of data set: functional, cell-based. An outline of the steps: as §2

For data set [5], the species on record is Homo sapiens. As to the kind of experiment: Selectivity ratio of EC50 for PPARalpha LBD to EC50 for PPARgamma LBD.
Data set [6] has as its target T2, Peroxisome proliferator-activated receptor gamma. In words: Binding affinity to PPARgamma LBD by fluorescence polarization based competitive binding assay. In general terms: Fluorescence polarisation rises when a labelled molecule tumbles more slowly, as on binding a larger partner.
Data set [7] addresses T4, Peroxisome proliferator-activated receptor delta (Homo sapiens, UniProt Q03181).
T4 sequence (Q03181 whole entry): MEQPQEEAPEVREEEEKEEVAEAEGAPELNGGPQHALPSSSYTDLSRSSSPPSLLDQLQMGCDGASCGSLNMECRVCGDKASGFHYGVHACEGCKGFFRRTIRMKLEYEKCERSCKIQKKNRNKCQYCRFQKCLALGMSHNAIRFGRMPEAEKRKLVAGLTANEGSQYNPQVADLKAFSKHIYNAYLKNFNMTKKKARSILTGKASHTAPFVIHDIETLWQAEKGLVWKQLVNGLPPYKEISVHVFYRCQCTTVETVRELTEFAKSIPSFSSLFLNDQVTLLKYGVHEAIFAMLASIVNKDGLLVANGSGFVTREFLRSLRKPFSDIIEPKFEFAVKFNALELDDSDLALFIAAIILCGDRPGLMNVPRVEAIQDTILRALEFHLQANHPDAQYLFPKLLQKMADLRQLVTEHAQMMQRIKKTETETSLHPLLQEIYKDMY
As to the kind of experiment: Displacement of pan-PPAR fluormone from PPARdelta LBD by TR-FRET based LanthaScreen assay.

In data set [8] the target is T2, Peroxisome proliferator-activated receptor gamma. In words: Displacement of pan-PPAR fluormone from PPARgamma LBD by TR-FRET based LanthaScreen assay.
In data set [9] the target is PPAR delta/gamma (Homo sapiens) (UniProt P37231+Q03181). As to the kind of experiment: Selectivity ratio of EC50 for PPARdelta LBD to EC50 for PPARgamma LBD.
Data set [10] deals with T3, Peroxisome proliferator-activated receptor gamma (Homo sapiens). As to the kind of experiment: Agonist activity at PPARgamma LBD in human 293H DA cells after 16 hrs by TR-FRET activation reporter assay relative to rosiglitazone. Type of data set: functional, cell-based. An outline of the steps: as §2
The target in data set [11] is T5, Peroxisome proliferator-activated receptor alpha (Homo sapiens) (UniProt Q07869).
T5 sequence (whole entry): T1 sequence (Q07869 whole entry)
As to the kind of experiment: Displacement of pan-PPAR fluormone from PPARalpha LBD at >= 100 uM by TR-FRET based LanthaScreen assay.

Data set [12] addresses T3, Peroxisome proliferator-activated receptor gamma (Homo sapiens). As to the kind of experiment: Binding affinity to PPARgamma LBD at >= 100 uM by fluorescence polarization based competitive binding assay.
Data set [13] has the same target. As to the kind of experiment: Displacement of pan-PPAR fluormone from PPARgamma LBD at >= 100 uM by TR-FRET based LanthaScreen assay.

Consider 7 compounds from ChEMBL document CHEMBL2062388, “Integrated virtual screening for the identification of novel and selective peroxisome proliferator-activated receptor (PPAR) scaffolds” (J Med Chem, 2012).

As a reminder, the logP is a log measure of how a compound divides between an organic and an aqueous phase. One may read the EC50 as the midpoint of the concentration-response curve.

Structures are written as SMILES. The source made the active and inactive calls. The calls are words filed in the database; no cut-off is given here.

`CN(CCOc1ccc(C[C@H](Nc2ccccc2C(=O)c2ccccc2)C(=O)O)cc1)c1ccccn1` came in with a lipophilicity (logP) in data set [1] of 5.23.

With `O=C(Nn1cc([N+](=O)[O-])cn1)c1cccc(COc2ccc(Br)cc2)c1`, the half-maximal effective concentration (EC50) in data set [2] (read-out: EC50) is 11.4 µM; in [3], 0.682 µM; in data set [6], 5.45 µM; in data set [7] it was 21 µM; in [8], 5.45 µM. Further, in data set [4], the Activity result was “Dose-dependent effect”. In addition, the results for the Ratio EC50 in data set [5] and in data set [9] were 2 and 4, respectively. Also, the lipophilicity (logP) in [1] came to 3.71. Also, the Emax in data set [10] worked out at 68.7%.

Take `O=C1NC(=S)NC(=O)C1=Cc1ccc(OCc2ccccc2)c(Cl)c1`: the EC50 entry in data set [2] was “Not Active”; in [3], 0.467 µM; in [6], 0.325 µM; in [8], 0.215 µM. Moreover, the Activity entry in data set [4] was “Dose-dependent effect”. The same compound had a lipophilicity (logP) in data set [1] of 3.11. This compound gave an Emax in data set [10] of 91.6%.

In [1], `CN(CCOc1ccc(CC2SC(=O)NC2=O)cc1)c1ccccn1` (stereo unspecified) [ROSIGLITAZONE] returned a logP of 2.62. Moreover, in data set [11], the inhibition result was “inactive”.

As to `CCOC(=O)c1sc(N2C(=O)C(O)=C(C(=O)c3cccs3)C2c2ccc(C)o2)nc1C` (stereo unspecified), the EC50 was 0.594 µM in data set [3], 2.4 µM in data set [6], 26 µM in data set [7] and 2.4 µM in data set [8]. Besides, the Activity result in data set [4] was “Dose-dependent effect”. Further, in data set [1], the log partition coefficient (logP) was 2.39. Moreover, in data set [11], the inhibition entry is “inactive”. For the same compound, in data set [9], the Ratio EC50 is 10.8. Besides, the Emax in data set [10] was determined as 77.5%.

`CC(C)(Sc1ccc(CCN(CCCCC2CCCCC2)C(=O)NC2CCCCC2)cc1)C(=O)O` [GW7647]: the inhibition result in [12] and in [13] was “inactive” throughout. The lipophilicity (logP) in [1] was determined as 8.02.

On to `Cc1cc(SCc2sc(-c3ccc(C(F)(F)F)c(F)c3)nc2C)ccc1OCC(=O)O`, for which, in data set [2] (read-out: EC50), the EC50 was found to be 0.92 µM. In addition, the inhibition result in data set [12] and in [13] was “inactive” each time. In [1], this compound registered a logP of 5.95.
